Test results from ChEMBL document CHEMBL1131155, “Design of new topoisomerase II inhibitors based upon a quinobenzoxazine self-assembly model” (J Med Chem, 1998).

Experiments:
Raji = experiment: The compound was tested for the concentration to inhibit 50% of Raji lymphoma cells.; assay type: functional, cell-based; conditions: Homo sapiens
Outline: (§1)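 Exponentially growing cells seeded on day 0. Graded compound concentrations added in duplicate on day 1, then incubated at 37 °C. MTT (1 mg/mL in PBS) given for 4 h at 37 °C and formazan dissolved in 0.4 N HCl/isopropanol. Absorbance read at 570 nm against a 630 nm reference. IC50 derived from the dose-response curve.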

B16 = experiment: The compound was tested for the concentration to inhibit 50% of B16 murine melanoma cells.; assay type: functional, cell-based; conditions: Mus musculus; outline: as §1
HT-29 = experiment: The compound was tested for the concentration to inhibit 50% of HT-29 colon cells.; assay type: functional, cell-based; conditions: Homo sapiens; outline: as §1
MDA-MB-231 = experiment: The compound was tested for the concentration to inhibit 50% of MDA-231 breast cancer cell lines.; assay type: functional, cell-based; conditions: Homo sapiens; outline: as §1
Nucleic Acid = experiment: Tested for the DNA unwinding concentration that causes a shift of the topoisomers from the original to the middle position between the relaxed and the supercoiled bands.; assay type: functional
Outline: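 Supercoiled pHOT1 DNA (0.25 μg) relaxed with 5 units topo I, 37 °C for 30 min. Drug at various concentrations then added and incubated a further 30 min. Stopped with 1% SDS, proteinase K treatment at 56 °C, and chloroform-isoamyl alcohol extraction. Topoisomers run on 1% agarose in TPE with 0.2 μg/mL chloroquine, 10 V for 20 h. Gel post-stained with ethidium and scanned.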

DNA topoisomerase II = DNA topoisomerase II (Homo sapiens, UniProt P11388+Q02880); experiment: Inhibition of topoisomerase II as conversion of catenated to decatenated KDNA; assay type: protein assay
Outline: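 kDNA (0.25 μg) preincubated 10 min with varied compound levels in 50 mM Tris-HCl pH 8, 120 mM KCl, 10 mM MgCl₂, 0.5 mM ATP and DTT. Then 2 units human topo II (170-kDa form) added, 37 °C for 30 min. Stopped with sarkosyl stop buffer. Products resolved on 1% agarose with ethidium bromide and quantified by fluorescence scanning.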

NCI-H226 = experiment: The compound was tested for the concentration to inhibit 50% of H226 non-small cell lung cells.; assay type: functional, cell-based; conditions: Homo sapiens; outline: as §1
DU-145 = experiment: The compound was tested for the concentration to inhibit 50% of DU-145 prostate cells.; assay type: functional, cell-based; conditions: Homo sapiens; outline: as §1

IC50 (Raji)	IC50 (B16)	IC50 (HT-29)	IC50 (MDA-MB-231)	IC50 (DNA topoisomerase II)	IC50 (NCI-H226)	IC50 (DU-145)	Compound	DNA unwinding concentration (Nucleic Acid)
0.21 µM	0.65 µM	0.36 µM	0.38 µM	1.84 µM	0.2 µM	0.14 µM	O=C(O)c1cn2c3c(c(N4CCNCC4)c(F)cc3c1=O)Oc1c-2ccc2ccccc12	> 100 µM
0.034 µM	0.02 µM	0.026 µM	0.005 µM	0.24 µM	0.013 µM	0.03 µM	N[C@@H]1CCN(c2c(F)cc3c(=O)c(C(=O)O)cn4c3c2Oc2c-4ccc3ccccc23)C1	3 µM
0.02 µM	0.18 µM	0.051 µM	0.084 µM	0.49 µM	0.027 µM	0.064 µM	N[C@H]1CCN(c2c(F)cc3c(=O)c(C(=O)O)cn4c3c2Oc2c-4ccc3ccccc23)C1	10 µM
0.029 µM	0.02 µM	0.023 µM	0.01 µM	0.44 µM	0.014 µM	0.03 µM	N[C@H]1CCN(c2c(F)cc3c(=O)c(C(=O)O)cn4c3c2Oc2cc3ccccc3cc2-4)C1	13 µM
0.038 µM	0.1 µM	0.028 µM	0.023 µM	0.77 µM	0.004 µM	0.025 µM	NC1CCN(c2c(F)cc3c(=O)c(C(=O)O)cn4c3c2Oc2cc3ccccc3cc2-4)C1 (stereo unspecified)	–
0.05 µM	0.17 µM	0.16 µM	0.16 µM	0.51 µM	0.09 µM	0.16 µM	N[C@H]1CCN(c2c(F)cc3c(=O)c(C(=O)O)cn4c3c2Oc2ccccc2-4)C1	50 µM
0.082 µM	0.13 µM	0.27 µM	0.19 µM	0.72 µM	0.13 µM	0.14 µM	N[C@H]1CCN(c2c(F)cc3c(=O)c(C(=O)O)cn4c3c2Oc2ccc3ccccc3c2-4)C1	19 µM
0.018 µM	0.04 µM	0.03 µM	0.027 µM	0.55 µM	0.022 µM	0.017 µM	NC1CCN(c2c(F)cc3c(=O)c(C(=O)O)cn4c3c2Oc2c-4ccc3ccccc23)C1 (stereo unspecified)	–
0.086 µM	0.44 µM	0.18 µM	0.15 µM	0.77 µM	0.14 µM	0.2 µM	NC1CCN(c2c(F)cc3c(=O)c(C(=O)O)cn4c3c2Oc2ccc3ccccc3c2-4)C1 (stereo unspecified)	–
0.0072 µM	0.045 µM	6.8 µM	> 1000 µM	0.64 µM	> 100 µM	0.075 µM	O=C(O)c1cn2c3c(c(N4CCNCC4)c(F)cc3c1=O)Oc1cc3ccccc3cc1-2	> 100 µM
0.8 µM	2.1 µM	2 µM	2.2 µM	9.6 µM	2.1 µM	0.84 µM	O=C(O)c1cn2c3c(c(N4CCNCC4)c(F)cc3c1=O)Oc1ccc3ccccc3c1-2	> 100 µM
0.16 µM	0.68 µM	0.36 µM	0.35 µM	1.22 µM	2.4 µM	0.36 µM	N[C@@H]1CCN(c2c(F)cc3c(=O)c(C(=O)O)cn4c3c2Oc2ccc3ccccc3c2-4)C1	35 µM
0.032 µM	0.14 µM	0.022 µM	0.021 µM	0.42 µM	0.022 µM	0.048 µM	N[C@@H]1CCN(c2c(F)cc3c(=O)c(C(=O)O)cn4c3c2Oc2cc3ccccc3cc2-4)C1	15 µM
